The record followed here is ChEMBL document CHEMBL4229458, “Lipid accumulation inhibitory activities of novel isoxazole-based chenodeoxycholic acids: Design, synthesis and preliminary mechanism study” (Bioorg Med Chem Lett, 2018).

In data set [1] the test system is 3T3-L1. Put plainly: Inhibition of lipid accumulation in mouse 3T3L1 cells at 10 uM by oil red o staining-based assay. The data set is classed as functional. In short, it runs like this: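 3T3-L1 preadipocytes differentiated for 6 days into mature adipocytes, then treated at 10 μM. Intracellular lipid stained with Oil Red O and quantified relative to vehicle. Mean ± SD of two independent experiments.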

Data set [2] concerns 3T3-L1. Put plainly: Cytotoxicity against mouse 3T3L1 cells assessed as decrease in cell viability at 40 uM after 48 hrs by MTT assay. To be noted: 3t3-l1, 48 h. In kind it is cell-based. In short, it runs like this: (§1)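 3T3-L1 preadipocytes given 5, 10, 20 and 40 μM for 48 h, with 1% DMSO as control. Viability measured by MTT. Mean ± SD of two independent experiments.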
A general note: Tetrazolium assays rely on reduction of a dye to a coloured formazan, in cell work by metabolically active cells.

The test system of data set [3] is 3T3-L1. Put plainly: Cytotoxicity against mouse 3T3L1 cells assessed as decrease in cell viability at 10 uM after 48 hrs by MTT assay. In kind it is cell-based. The settings on record: 3t3-l1, 48 h. In short, it runs like this: as §1
Data set [4] concerns the target T1, Bile acid receptor (Homo sapiens) (UniProt Q96RI1).
T1 sequence (whole entry): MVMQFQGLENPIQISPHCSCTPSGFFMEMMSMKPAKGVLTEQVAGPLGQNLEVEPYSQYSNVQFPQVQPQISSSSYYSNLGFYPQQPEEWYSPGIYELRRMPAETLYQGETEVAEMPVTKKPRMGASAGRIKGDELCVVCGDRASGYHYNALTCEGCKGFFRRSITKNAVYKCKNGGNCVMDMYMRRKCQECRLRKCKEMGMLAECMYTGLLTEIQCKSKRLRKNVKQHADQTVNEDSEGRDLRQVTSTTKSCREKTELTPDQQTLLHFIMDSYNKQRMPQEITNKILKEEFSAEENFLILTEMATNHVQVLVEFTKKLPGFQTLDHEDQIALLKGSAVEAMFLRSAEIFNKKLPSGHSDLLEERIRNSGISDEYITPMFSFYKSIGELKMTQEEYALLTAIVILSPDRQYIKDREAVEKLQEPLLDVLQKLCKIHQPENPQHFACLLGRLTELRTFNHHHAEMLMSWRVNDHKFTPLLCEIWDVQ
Put plainly: Activation of FXR in human HepG2 cells assessed as upregulation of FXR mRNA expression at 10 uM by RT-PCR method. The data set is classed as cell-based. The essentials:
(§2)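 HepG2 cells treated at 10 μM. mRNA of FXR, SHP and SREBP-1c quantified by real-time PCR against vehicle (0.1% DMSO). Mean ± SEM, n = 3.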

In data set [5] the target is T1, Bile acid receptor (Homo sapiens). Put plainly: Activation of FXR in human HepG2 cells assessed as upregulation of SHP mRNA expression at 10 uM by RT-PCR method. The data set is classed as cell-based. The essentials:
as §2

Data set [6] shares this target. Put plainly: Activation of FXR in human HepG2 cells assessed as downregulation of SREBP-1c mRNA expression at 10 uM by RT-PCR method. In kind it is cell-based. In short, it runs like this:
as §2

In data set [7] the test system is HepG2. Put plainly: Cytotoxicity against human HepG2 cells assessed as decrease in cell viability at 5 to 80 uM after 48 hrs by MTT assay. In kind it is cell-based. The settings on record: hepg2, 48 h. The essentials:
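HepG2 cells exposed to 5, 10, 20, 40 and 80 μM for 48 h. Viability read by MTT.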

The structures appear in SMILES notation. Calls of active or inactive are those of the source. The calls are words filed in the database; no cut-off is given here.

As for `Cc1noc(C)c1C(=O)N[C@H]1CC[C@@]2(C)[C@@H](C1)C[C@@H](O)[C@@H]1[C@@H]2CC[C@]2(C)[C@@H]([C@H](C)CCC(=O)Nc3ccc(F)cc3)CC[C@@H]12`, in data set [1], the inhibition entry was “Active”. Besides, the Activity result in data set [2] and in data set [3] was “Non-Toxic” throughout.
Regarding `C[C@H](CCC(=O)O)[C@H]1CC[C@H]2[C@@H]3[C@H](O)C[C@@H]4C[C@H](O)CC[C@]4(C)[C@H]3CC[C@]12C`, in data set [1], the inhibition result is “Active”.
With `Cc1noc(C)c1C(=O)N[C@H]1CC[C@@]2(C)[C@@H](C1)C[C@@H](O)[C@@H]1[C@@H]2CC[C@]2(C)[C@@H]([C@H](C)CCC(=O)NCC(=O)O)CC[C@@H]12`, the inhibition result in data set [1] was “Active”. For the same molecule, the Activity entry in data set [2] and in data set [3] was “Non-Toxic” each time.
For the molecule `Cc1noc(C)c1C(=O)N[C@H]1CC[C@@]2(C)[C@@H](C1)C[C@@H](O)[C@@H]1[C@@H]2CC[C@]2(C)[C@@H]([C@H](C)CCC(=O)Nc3ccc(Cl)cc3)CC[C@@H]12`, the inhibition entry in data set [1] is “Active”. Also, the Activity result in data set [2] and in data set [3] was “Non-Toxic” in each case.
With `COC(=O)CC[C@@H](C)[C@H]1CC[C@H]2[C@@H]3[C@H](O)C[C@@H]4C[C@@H](NC(=O)c5c(C)noc5C)CC[C@]4(C)[C@H]3CC[C@]12C`, the inhibition entry in data set [1] is “Active”. For the same molecule, the Activity result in data set [2] and in data set [3] was “Non-Toxic” each time.
As for `Cc1noc(C)c1C(=O)N[C@H]1CC[C@@]2(C)[C@@H](C1)C[C@@H](O)[C@@H]1[C@@H]2CC[C@]2(C)[C@@H]([C@H](C)CCC(N)=O)CC[C@@H]12`, the inhibition entry in data set [1] is “Active”. The Activity entry in data set [2] and in data set [3] was “Non-Toxic” throughout.
Regarding `CCNC(=O)CC[C@@H](C)[C@H]1CC[C@H]2[C@@H]3[C@H](O)C[C@@H]4C[C@@H](NC(=O)c5c(C)noc5C)CC[C@]4(C)[C@H]3CC[C@]12C`, the inhibition entry in data set [1] was “Active”. Further, the Activity result in data set [2] and in data set [3] was “Non-Toxic” each time.
As for `Cc1noc(C)c1C(=O)N[C@H]1CC[C@@]2(C)[C@@H](C1)C[C@@H](O)[C@@H]1[C@@H]2CC[C@]2(C)[C@@H]([C@H](C)CCC(=O)O)CC[C@@H]12`, the inhibition result in data set [1] is “Active”. Further, the Activity entry in data set [2] and in data set [3] was “Non-Toxic” in each case.
Regarding `CC(C)c1onc(-c2c(Cl)cccc2Cl)c1COc1ccc(/C=C/c2cccc(C(=O)O)c2)c(Cl)c1`, the result in data set [4], in data set [5] and in data set [6] was Active. Besides, in data set [7], the Activity result is listed as “Non-Toxic”.
For `CNC(=O)CC[C@@H](C)[C@H]1CC[C@H]2[C@@H]3[C@H](O)C[C@@H]4C[C@@H](NC(=O)c5c(C)noc5C)CC[C@]4(C)[C@H]3CC[C@]12C`, the result in data set [4], in data set [5] and in data set [6] was Active. In data set [1], this molecule had an inhibition at 10 µM of 30.5%. In addition, the Activity entry in data set [2], in data set [3] and in data set [7] was “Non-Toxic” each time.
Turning to `CC(=O)Nc1ccc(NC(=O)CC[C@@H](C)[C@H]2CC[C@H]3[C@@H]4[C@H](O)C[C@@H]5C[C@@H](NC(=O)c6c(C)noc6C)CC[C@]5(C)[C@H]4CC[C@]23C)cc1`, in data set [1], the inhibition entry is “Active”. Besides, the Activity entry in data set [2] is listed as “Toxic”; in data set [3], “Non-Toxic”.
For `Cc1noc(C)c1C(=O)N[C@H]1CC[C@@]2(C)[C@@H](C1)C[C@@H](O)[C@@H]1[C@@H]2CC[C@]2(C)[C@@H]([C@H](C)CCC(=O)Nc3cccc(Cl)c3)CC[C@@H]12`, in that order: “Active”, “Non-Toxic” and “Non-Toxic”.

One may read the inhibition as the change of the read-out against control, counted positive when it falls.
